# Active and inactive are the calls of the source.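 How the source made its calls, unless noted: active means inhibition above 20% together with a positive visual image hit; inconclusive means visual image hit but inhibition not above 20%; inactive means no visual image hit.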
# Key:
# [1] = inhibitors of TNFa-induced NFkB p65 translocation, primary screen, imaging, HUVEC, MLSMR starter and 10KST1 sets (AID 438); settings: HUVEC TNFa-induced p65 nuclear translocation; cell count: measured here: nuclei count (cytotoxicity indicator), at 2.08 µM; inhibition: at 2 µM, stronger effect = higher value, 0% TNFa-plus-vehicle, 100% no-TNFa wells;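 further: compound added about 3h40 before a 20 min TNFalpha stimulation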;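 on inhibition: signal is the nuclear over cytoplasmic p65 intensity ratio per well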
# [2] = endothelial E-selectin expression blockers – imaging, HUVEC, immunofluorescence, MLSMR starter and 10KST1 sets, primary screen (AID 487;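 active means visually confirmed hit in the image check and inhibition above 20%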;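 on inhibition: signal is fraction of cell area covered by stained E-selectin grains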;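 on nuclei count: 100% = median nuclei count of all wells on the same plate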); settings: HUVEC TNFalpha-induced E-selectin immunofluorescence imaging, at 2 µM; inhibition: stronger effect = higher value; nuclei count: measured here: cell number, toxicity
# [3] = Primary imaging screen for DUSP6 inhibitors that restore phospho-Erk in transfected HeLa cells, chemical complementation (AID 609;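 active means compounds giving at least 50% inhibition in the cell-based MKP-3 phosphatase rescue imaging test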;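 on inhibition: phospho-Erk level distribution per well compared with pooled transfected vehicle control wells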); settings: HeLa MKP-3 transfected, phospho-Erk imaging KS statistic, at 10 µM, cells stimulated with TPA for 15 min
# [4] = target: Dual specificity protein phosphatase 6 (Homo sapiens) (UniProt Q16828); assay: as above; settings: HeLa MKP-3 transfected, phospho-Erk imaging KS statistic; at 10 µM; stronger effect = higher value; cells stimulated with TPA for 15 min
# [5] = target: Voltage-gated potassium channel subunit beta-2 (Rattus norvegicus) (UniProt P62483); assay: inhibitors of rat Kvbeta2 reductase activity – biochemical, NADPH fluorescence, primary screen (AID 622;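 active means fluorescence slope higher than the sample average by over 3 SD, cut at about -0.22 in these data, passing the limit was not always enough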;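 further: slope of raw intensity against log time taken from 70 to 1610 s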); settings: recombinant KvBeta, 4-cyanobenzaldehyde reduction, at 10 µM, stronger effect = higher value
# [6] = target: Voltage-gated potassium channel subunit beta-2 (Rattus norvegicus) (UniProt P62483); assay: enhancers of rat Kvbeta2 NADPH turnover – biochemical, NADPH fluorescence, primary screen (AID 623;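 active means NADPH fluorescence slope more negative than the mean of all samples by about 3 SD, 99.7% confidence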;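 further: fluorescence intensity change per second fitted from 20 to 320 s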); settings: Recombinant KvBeta, NADPH fluorescence decrease slope, 10 min; at 10 µM; stronger effect = lower value
# [7] = target: Muscarinic acetylcholine receptor M4 (Homo sapiens) (UniProt P08173); assay: M4-linked GIRK flux change, two-sided – cell-based, HEK293 M4/GIRK, thallium flux, BTC-AM, M4 allosteric agonist project, primary screen (AID 625;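 active means fluorescence slope after compound addition differing from the mean of all tested samples at 99.7% confidence, mostly higher but some lower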;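 further: thallium influx through GIRK channels coupled to M4 in HEK293 cells with BTC-AM dye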); settings: at 10 µM, actives lie on both sides
# Procedure, shortened: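 Material: M4/GIRK1/GIRK2 stable HEK293 cell line. Medium: pH 7.3 thallium assay buffer. Dosing: single compound concentration, 10 µM final. Schedule: 1 h dye loading, 2 min kinetic read. Measured by: kinetic fluorescence with BTC-AM dye. Read-out: post-addition slope, 15–24 s, of baseline-normalized fluorescence. Benchmarks: carbachol and DMSO controls.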
# [8] = inhibitors of larval lipid processing in zebrafish, primary screen, whole organism, PED6 fluorescence, gall bladder and intestine (AID 686;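 active means a full or partial loss of lipid-probe fluorescence in the fish gall bladder, intestine or both, judged by eye; inactive means no fluorescence loss, or compound toxic to the fish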;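 further: larvae 5 to 7 days old with five fish per well; signal comes from phospholipase A2 cleavage of quenched PED6 carried via bile; overnight exposure to compound and PED6 before scoring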); settings: Zebrafish larvae PED6 lipid processing, fluorescence scoring; screened at 20 µM (by protocol)
# Procedure, shortened: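 System: live zebrafish larvae aged 5-7 days, whole organism; measure: graded gall bladder and intestinal fluorescence inhibition per well; incubation: overnight exposure; reagent: ingested quenched lipid PED6 at 100 nM; signal: By-eye fluorescence microscopy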
# [9] = loss of swimming-algae plug formation – whole organism, Chlamydomonas reinhardtii, WT vs cilia-less mutant, absorbance, 96-well, primary screen (AID 463189;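 active means inhibition at or above 50% relative to wild type and mutant plate controls; inactive means inhibition below 50%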;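 further: 0% = wild type cc124 cells in DMSO and 100% = ciliumless bld1 mutant cells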); settings: Chlamydomonas reinhardtii gravitaxis, OD600 absorbance, 2 days; at 10 µM; stronger effect = higher value
# [10] = measured here: cell density z-score
# [11] = measured here: nuclear c-Myc green intensity z-score
# [12] = measured here: nuclear pErk red intensity z-score, stronger effect = higher value
# Sequence of Dual specificity protein phosphatase 6 (Homo sapiens) (Q16828 whole entry, looked up): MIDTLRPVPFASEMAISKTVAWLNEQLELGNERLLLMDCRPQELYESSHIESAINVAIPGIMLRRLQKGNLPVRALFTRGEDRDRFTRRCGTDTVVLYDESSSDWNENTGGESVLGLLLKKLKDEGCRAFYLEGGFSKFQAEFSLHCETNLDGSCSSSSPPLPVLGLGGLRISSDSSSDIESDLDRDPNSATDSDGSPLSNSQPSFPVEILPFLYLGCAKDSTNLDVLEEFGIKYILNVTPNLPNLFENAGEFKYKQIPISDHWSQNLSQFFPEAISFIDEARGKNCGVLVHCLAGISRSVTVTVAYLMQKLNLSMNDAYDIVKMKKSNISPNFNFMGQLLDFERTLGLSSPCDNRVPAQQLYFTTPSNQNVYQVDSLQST
# Sequence of Voltage-gated potassium channel subunit beta-2 (Rattus norvegicus) (P62483 whole entry, looked up): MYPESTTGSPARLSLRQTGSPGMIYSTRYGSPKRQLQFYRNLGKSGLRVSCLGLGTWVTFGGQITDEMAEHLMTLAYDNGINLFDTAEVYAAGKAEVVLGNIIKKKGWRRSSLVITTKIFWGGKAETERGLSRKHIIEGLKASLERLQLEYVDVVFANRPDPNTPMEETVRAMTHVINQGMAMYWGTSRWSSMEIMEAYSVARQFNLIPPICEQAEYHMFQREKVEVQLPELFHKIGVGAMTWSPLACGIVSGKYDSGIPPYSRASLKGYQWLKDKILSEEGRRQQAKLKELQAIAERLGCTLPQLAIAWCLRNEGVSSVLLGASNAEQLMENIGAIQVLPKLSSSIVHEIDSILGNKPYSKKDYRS
# Sequence of Muscarinic acetylcholine receptor M4 (Homo sapiens) (P08173 whole entry, looked up): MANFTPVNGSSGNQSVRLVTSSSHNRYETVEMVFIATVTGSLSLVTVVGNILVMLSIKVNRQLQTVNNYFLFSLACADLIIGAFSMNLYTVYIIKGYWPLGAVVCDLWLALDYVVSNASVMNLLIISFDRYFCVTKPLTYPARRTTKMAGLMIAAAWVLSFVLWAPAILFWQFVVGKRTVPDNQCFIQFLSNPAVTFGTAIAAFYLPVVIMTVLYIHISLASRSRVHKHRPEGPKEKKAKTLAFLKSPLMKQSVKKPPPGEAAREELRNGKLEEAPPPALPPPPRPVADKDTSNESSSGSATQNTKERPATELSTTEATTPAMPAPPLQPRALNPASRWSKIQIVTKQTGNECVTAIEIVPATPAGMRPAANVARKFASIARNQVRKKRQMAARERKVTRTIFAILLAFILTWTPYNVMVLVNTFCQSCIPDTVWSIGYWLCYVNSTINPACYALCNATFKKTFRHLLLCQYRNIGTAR
SMILES,cell count [1],inhibition [1],inhibition [2],nuclei count [2],"z-score [3, 10]","z-score [3, 11]","z-score [3, 12]",inhibition [4],fluorescence slope [5],NADPH fluorescence slope [6],fluorescence slope [7],outcome [8],inhibition [9]
O=C1CCCN1c1ccc(S(=O)(=O)NCc2ccco2)cc1,702,3.6% (inactive),-53.1% (inactive),180%,0.977,-0.343,1.6,15.9% (inactive),-0.489 (inactive),-3.7e-05 (inactive),0.00466 (inactive),inactive,15.5% (inactive)
Cc1ccc(CNC(=O)c2cc3c(=O)n4ccccc4nc3n(Cc3ccco3)c2=N)cc1,620,2.6% (inactive),18.3% (inactive),134%,-0.0379,0.826,-0.239,-2.29% (inactive),-0.456 (inactive),-4.8e-05 (inactive),0.00363 (inactive),active; weak signal in gallbladder and intestine,32.6% (inactive)
Cc1ccccc1N1C(=O)C2ON(c3ccccc3)C(c3cccnc3)C2C1=O (stereo unspecified),541,-7% (inactive),20.1% (inactive),88.7%,1.39,0.945,-1.38,7.7% (inactive),-0.502 (inactive),-4.4e-05 (inactive),0.00555 (inactive),inactive,-7.8% (inactive)
Cc1c2c([n+]3n1CCC3)CC(C)(C)CC2=O,617,10.2% (inactive),-23.3% (inactive),121%,-0.832,1.36,0.404,-7.67% (inactive),-0.443 (inactive),-3.2e-05 (inactive),0.00512 (inactive),inactive,-11.5% (inactive)
O=C(/C=N/O)NCCCN1CCOCC1,682,-11.2% (inactive),3.2% (inactive),168%,-1.5,-0.495,2.77,-15.1% (inactive),-0.477 (inactive),-7.4e-05 (inactive),0.00666 (inactive),inactive,5.9% (inactive)
CCCCc1[nH]c(=O)c(C#N)c2c1CSC(C)(C)C2,551,0.5% (inactive),-122% (inactive),132%,0.749,0.642,-1.4,17.4% (inactive),-0.482 (inactive),-0.000112 (inactive),0.00497 (inactive),inactive,0.152% (inactive)
CCOC(=O)Cc1[nH]nc2c1C(c1cc(OC)ccc1OC)C(C#N)=C(N)O2 (stereo unspecified),591,-5.3% (inactive),-13.2% (inactive),140%,1.07,1.02,0.992,21% (inactive),-0.503 (inactive),-5.8e-05 (inactive),0.00642 (inactive),inactive,-4.63% (inactive)
Cc1cc(=O)oc2c(CN3CCCCC3)c(O)c(Cl)cc12,703,-7.3% (inactive),-40.4% (inactive),146%,0.085,0.889,-2.46,7.83% (inactive),-0.0387 (inactive),-0.000132 (inactive),0.0046 (inactive),inactive,15.8% (inactive)
C=CCOc1ccc(/C(O)=C2\C(=O)C(=O)N(CCN(C)C)C2c2cccs2)cc1 (stereo unspecified),642,2.8% (inactive),-0.3% (inactive),181%,0.295,1.17,0.318,12.8% (inactive),-0.469 (inactive),-6.6e-05 (inactive),0.00599 (inactive),inactive,10.2% (inactive)
Cc1ccc(S(=O)(=O)c2cc3c(=O)n4cccc(C)c4nc3n(CC3CCCO3)c2=N)cc1 (stereo unspecified),573,-12.2% (inactive),34.6% (inactive),107%,0.122,0.519,-1.24,-8.27% (inactive),-0.456 (inactive),-3.3e-05 (inactive),0.00435 (inactive),inactive,-6.46% (inactive)
CCC(C(=O)Nc1nccs1)(C(F)(F)F)C(F)(F)F,719,-18.9% (inactive),-106% (inactive),203%,0.755,0.213,0.296,5.95% (inactive),-0.49 (inactive),-6.4e-05 (inactive),0.00509 (inactive),inactive,0.594% (inactive)
COc1ccc2nc(SCC(=O)O)nc(C)c2c1,472,-2.5% (inactive),-119% (inactive),167%,-1.34,-1.35,0.21,-2.29% (inactive),-0.447 (inactive),-4.9e-05 (inactive),0.00491 (inactive),inactive,25.2% (inactive)
CC(O)(C#CCN1CCOCC1)c1ccccc1 (stereo unspecified),634,1.5% (inactive),-34.4% (inactive),149%,0.104,0.285,0.53,-5.81% (inactive),-0.455 (inactive),-5.1e-05 (inactive),0.00484 (inactive),inactive,17.4% (inactive)
Cc1ccc(C(=O)C2=C(O)C(=O)N(CCN3CCOCC3)C2c2ccccn2)o1 (stereo unspecified),403,1.7% (inactive),-75.7% (inactive),147%,-0.208,-0.969,-0.257,-0.608% (inactive),-0.474 (inactive),-0.0001 (inactive),0.00402 (inactive),inactive,-7.55% (inactive)
O=C(COc1ccc(-c2nnc(N3CCCCC3)c3ccccc23)cc1)N1CCCCC1,373,1.4% (inactive),-58.5% (inactive),89.7%,0.333,-0.404,1.13,5.65% (inactive),-0.487 (inactive),2e-05 (inactive),0.00419 (inactive),inactive,34.6% (inactive)
COc1ccc(CC(=O)OCN2C(=O)c3ccccc3C2=O)cc1,518,-10.2% (inactive),-70.2% (inactive),138%,0.489,-1.2,-0.603,11.9% (inactive),-0.359 (inactive),-1.7e-05 (inactive),0.00563 (inactive),inactive,20.5% (inactive)
CN(CCOC(=O)c1ccc2c(c1)OCCO2)Cc1ccccc1,661,-16.5% (inactive),-9.5% (inactive),184%,0.691,-0.671,1.4,5.35% (inactive),-0.472 (inactive),-0.000111 (inactive),0.00763 (inactive),inactive,69.7% (active)
COCCNc1oc(-c2ccc(F)cc2)nc1C#N,631,-8.1% (inactive),-48.8% (inactive),162%,1.98,-0.407,1.1,24% (inactive),-0.446 (inactive),-6.5e-05 (inactive),0.00617 (inactive),inactive,-8.51% (inactive)
O=C(O)CSCC(=O)Nc1ccc(S(=O)(=O)N2CCCCC2)cc1,500,-7.8% (inactive),-62% (inactive),162%,0.13,-1.22,0.192,-3.95% (inactive),-0.424 (inactive),-3.2e-05 (inactive),0.00479 (inactive),inactive,-4.71% (inactive)
CCCC1C(c2ccc(OC)cc2)C(C#N)(C#N)C2(C#N)CC1(N)NC2=O (stereo unspecified),369,-0.7% (inactive),-28.9% (inactive),84.9%,-2.59,2.42,-0.136,-2.69% (inactive),-0.495 (inactive),3.3e-05 (inactive),0.00515 (inactive),inactive,-15.7% (inactive)
Cc1cc(NCCNC2=CC(=O)CCC2)nc2ccccc12,473,-10.2% (inactive),-41.3% (inactive),148%,-0.963,1.28,-0.176,-3.97% (inactive),-0.431 (inactive),-4.6e-05 (inactive),0.0072 (inactive),inactive,-12.8% (inactive)
Nc1nnnn1N=C1CCCCC1,662,-3.4% (inactive),-120% (inactive),170%,0.907,-0.604,-0.484,-2.29% (inactive),-0.493 (inactive),-3.7e-05 (inactive),0.00643 (inactive),inactive,2.87% (inactive)
Cc1cc(=O)oc(C)c1C(=O)NCC1CCCO1 (stereo unspecified),606,9.1% (inactive),-24.6% (inactive),123%,0.0605,0.0774,0.0396,5.35% (inactive),-0.441 (inactive),-4.3e-05 (inactive),0.00527 (inactive),inactive,5.07% (inactive)
CC(=O)Nc1ccc(OC(=O)CC2SC(=O)NC2=O)cc1 (stereo unspecified),552,-6.8% (inactive),-32.3% (inactive),97.7%,-1.89,0.746,-1.34,-2.91% (inactive),-0.469 (inactive),-3.2e-05 (inactive),0.00549 (inactive),inactive,-6.84% (inactive)
CC(=O)c1cccc(N=C2NC(=O)C(CO)(CO)S2)c1,634,1.6% (inactive),-12.3% (inactive),118%,-2.29,1.22,0.157,-2.09% (inactive),-0.441 (inactive),-4.4e-05 (inactive),0.00557 (inactive),inactive,-10% (inactive)
C=CCn1c(=N)c(C(=O)OCC)cc2c(=O)n3cccc(C)c3nc21,614,5.3% (inactive),-125% (inactive),149%,-2.08,1.41,1.9,-9.66% (inactive),-0.114 (inactive),-2e-05 (inactive),0.00285 (inactive),inactive,159% (active)
c1ccc(-n2ncc3c(NCC4CCCO4)ncnc32)cc1 (stereo unspecified),597,-4% (inactive),-84.5% (inactive),113%,-2.6,-0.155,1.07,1.42% (inactive),-0.389 (inactive),-9.3e-05 (inactive),0.00807 (inactive),inactive,-15.2% (inactive)

# From PubChem BioAssay
